According to ChEMBL document CHEMBL1157933, “The anti-cancer, anti-inflammatory and tuberculostatic activities of a series of 6,7-substituted-5,8-quinolinequinones” (Bioorg Med Chem, 2010):

Legend:
HL-60 = assay: Antiproliferative activity against human HL60 cells after 48 hrs by MTT assay; format: functional, cell-based; conditions: HL-60, 48 h
[1] = Antiproliferative activity against human T cells after 48 hrs by MTT assay; format: cell-based; conditions: T-cell
In short: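 Healthy-donor PBMC (Ficoll-hypaque) activated 2 days with CD2/CD3/CD28-loaded anti-biotin beads, then expanded 2–4 days with 20 U/mL IL-2. Cells plated at 0.2 × 10^6 cells/mL in complete RPMI with varied compound concentrations for 48 h at 37 °C; MTT 2 h, SDS/DMF lysis overnight, absorbance 570 nm. Triplicate, mean reported.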

[2] = Antiinflammatory activity in human neutrophils assessed as inhibition of PMA-induced superoxide production after 20 mins by WST1 assay; format: functional, cell-based; conditions: Neutrophil

`O=C1C(Cl)=C(NCCBr)C(=O)c2ncccc21` gave an IC50 (HL-60) of 1.2 µM, an IC50 [1] of 2.5 µM and an IC50 [2] of 20.7 µM.
In the case of `CS(=O)(=O)C1=C(N)C(=O)c2cccnc2C1=O`, the IC50 (HL-60) is reported as 4.53 µM, the IC50 [1] is reported as 19.3 µM and the IC50 [2] is reported as > 200 µM.
For `Cc1ccc(S(=O)(=O)C2=C(Cl)C(=O)c3ncccc3C2=O)cc1`, the IC50 (HL-60) was 38.1 µM, the IC50 [1] was 35.5 µM and the IC50 [2] was > 200 µM.
With `CNC1=C(Sc2ccccc2)C(=O)c2ncccc2C1=O` the IC50 (HL-60) was 8.03 µM, the IC50 [1] was 12.2 µM and the IC50 [2] was > 150 µM.
For `O=C1C2=C(NCCS2)C(=O)c2ncccc21`, the IC50 (HL-60) was 3.52 µM, the IC50 [1] was 6.02 µM and the IC50 [2] was > 200 µM.
For `CSC1=C(SC)C(=O)c2ncccc2C1=O`, the IC50 (HL-60) was 1.23 µM, the IC50 [1] was 1.69 µM and the IC50 [2] was 0.11 µM.
In the case of `CNC1=C(Sc2ccccc2)C(=O)c2cccnc2C1=O`, the IC50 (HL-60) is reported as 5.88 µM, the IC50 [1] is reported as 6.91 µM and the IC50 [2] is reported as 92.8 µM.
For `Cc1ccc2c(n1)C(=O)C(NCCBr)=C(Cl)C2=O`, the IC50 (HL-60) was 1.21 µM, the IC50 [1] was 1.59 µM and the IC50 [2] was 73.2 µM.
In the case of `Cc1ccc2c(n1)C(=O)C(Cl)=C(Cl)C2=O`, the IC50 (HL-60) is reported as 18.7 µM, the IC50 [1] is reported as 44.9 µM and the IC50 [2] is reported as 3.4 µM.
With `O=C1C(NCCCl)=C(Cl)C(=O)c2ncccc21` the IC50 (HL-60) was 1.62 µM, the IC50 [1] was 2.29 µM and the IC50 [2] was 37 µM.
For `CNC1=C(Cl)C(=O)c2cccnc2C1=O`, the IC50 (HL-60) was 4.3 µM, the IC50 [1] was 5.21 µM and the IC50 [2] was 41.1 µM.
Compound `Oc1c(Sc2ccccc2)c(Sc2ccccc2)c(O)c2ncccc12` has an IC50 (HL-60) of 6.95 µM, an IC50 [1] of 10 µM and an IC50 [2] of 2.3 µM.
In the case of `CNC1=C(SC)C(=O)c2ncccc2C1=O`, the IC50 (HL-60) is reported as 3.44 µM, the IC50 [1] is reported as 19.5 µM and the IC50 [2] is reported as > 200 µM.
For `Cc1ccc(S(=O)(=O)C2=C(S(=O)(=O)c3ccc(C)cc3)C(=O)c3ncccc3C2=O)cc1`, the IC50 (HL-60) was 61.6 µM, the IC50 [1] was 40.5 µM and the IC50 [2] was > 200 µM.
With `O=C1c2cccnc2C(=O)C2SCCNC12` (stereo not drawn) the IC50 (HL-60) was 4.24 µM, the IC50 [1] was 5.88 µM and the IC50 [2] was > 200 µM.
For `CNC1=C([S+](C)[O-])C(=O)c2cccnc2C1=O` (stereo not drawn), the IC50 (HL-60) was 33.2 µM, the IC50 [1] was 13.4 µM and the IC50 [2] was > 200 µM.
In the case of `CSC1=C(N)C(=O)c2cccnc2C1=O`, the IC50 (HL-60) is reported as 7.64 µM, the IC50 [1] is reported as 8.32 µM and the IC50 [2] is reported as > 150 µM.
In the case of `Cc1ccc2c(n1)C(=O)C(Cl)=C(NCCBr)C2=O`, the IC50 (HL-60) is reported as 1.3 µM, the IC50 [1] is reported as 2.23 µM and the IC50 [2] is reported as 34.2 µM.
In the case of `CNC1=C([S+](C)[O-])C(=O)c2ncccc2C1=O` (stereo not drawn), the IC50 (HL-60) is reported as 12.1 µM, the IC50 [1] is reported as 11.8 µM and the IC50 [2] is reported as > 200 µM.
For `C[S+]([O-])C1=C(N)C(=O)c2cccnc2C1=O` (stereo not drawn), the IC50 (HL-60) was 1.3 µM, the IC50 [1] was 1.93 µM and the IC50 [2] was > 200 µM.
In the case of `O=C1C(Cl)=C(NCCCl)C(=O)c2ncccc21`, the IC50 (HL-60) is reported as 1.94 µM, the IC50 [1] is reported as 2.27 µM and the IC50 [2] is reported as 31 µM.
For `O=C1C(NCCBr)=C(Cl)C(=O)c2ncccc21`, the IC50 (HL-60) was 1.65 µM, the IC50 [1] was 2.56 µM and the IC50 [2] was 20 µM.
`CNC1=C(Cl)C(=O)c2ncccc2C1=O` showed an IC50 (HL-60) of 2.45 µM, an IC50 [1] of 3.56 µM and an IC50 [2] of 78.9 µM.
In the case of `CNC1=C(SC)C(=O)c2cccnc2C1=O`, the IC50 (HL-60) is reported as 7.92 µM, the IC50 [1] is reported as 7.57 µM and the IC50 [2] is reported as > 200 µM.
With `O=C1C(NC(c2ccccc2)c2ccccc2)=C(Cl)C(=O)c2ncccc21` the IC50 (HL-60) was 2.45 µM, the IC50 [1] was 2.59 µM and the IC50 [2] was 33.9 µM.
Compound `O=C1C(Sc2ccccc2)=C(Sc2ccccc2)C(=O)c2ncccc21` has an IC50 (HL-60) of 3.68 µM, an IC50 [1] of 7.77 µM and an IC50 [2] of 24.8 µM.
